Laboratory results reported in ChEMBL document CHEMBL4376838, “Discovery of Novel Celastrol Derivatives as Hsp90-Cdc37 Interaction Disruptors with Antitumor Activity” (J Med Chem, 2019).

Tests used:
[1] = molecular target: T1, Hsp90 co-chaperone Cdc37 (Homo sapiens) (UniProt Q16543); assay: Binding affinity to Cdc37 in human A549 cells assessed as inhibition of HSP90-Cdc37 interaction by measuring decrease in Akt phosphorylation level incubated for 12 hrs by Western blot analysis; assay type: cell-based
T1 sequence (whole entry): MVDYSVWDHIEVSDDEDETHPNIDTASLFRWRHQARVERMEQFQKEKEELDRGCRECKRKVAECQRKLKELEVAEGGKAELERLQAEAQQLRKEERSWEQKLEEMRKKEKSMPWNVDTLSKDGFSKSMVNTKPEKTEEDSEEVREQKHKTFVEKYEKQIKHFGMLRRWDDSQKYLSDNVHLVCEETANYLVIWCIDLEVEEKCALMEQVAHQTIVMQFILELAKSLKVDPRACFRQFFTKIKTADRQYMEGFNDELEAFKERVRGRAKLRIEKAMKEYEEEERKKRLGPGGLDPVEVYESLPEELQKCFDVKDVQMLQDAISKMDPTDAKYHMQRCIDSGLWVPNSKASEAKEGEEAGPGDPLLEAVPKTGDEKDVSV
Outline: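 A549 cells (5×10^5 per 6 cm dish) were allowed to settle 12 h, then treated with DMSO or compound at the indicated concentrations for 12 h. Lysates were adjusted to 3 mg/ml protein by BCA and resolved on 10% SDS-PAGE, then Western blotted. β-actin or Hsp90 served as the loading control. Three separate experiments, mean ± SD.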

A549 = assay: Induction of cell cycle arrest in human A549 cells assessed as accumulation at G2 phase at 0.8 uM incubated for 24 hrs by PI staining based flow cytometric analysis (reference value: 19.37%); assay type: functional
Outline: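 A549 cells (4×10^5 per 6 cm dish) were grown 24 h, then exposed to compound (0.2, 0.4, 0.8 μM) or DMSO for 24 h. Cells fixed in 75% ethanol at −20 °C for at least 12 h, treated with RNase A at 37 °C for 30 min, then stained with PI for 15 min in the dark. Analysed by flow cytometry, mean ± SD, n = 3.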

inhibition [1]: Dose-dependent effect
Structure (SMILES): CC1=C(O)C(=O)C=C2C1=CC=C1[C@@]2(C)CC[C@@]2(C)[C@@H]3C[C@](C)(C(=O)OCCCOC(=O)/C=C(\C#N)c4ccc(F)cc4)CC[C@]3(C)CC[C@]12C
Activity (A549): 15.55%
